From ChEMBL document CHEMBL1144562, “Synthesis of a new class of 2-anilino substituted nicotinyl arylsulfonylhydrazides as potential anticancer and antibacterial agents” (2007)
In brackets after ≈: the same amount, converted by molar mass.

Legend:
TK-10 = test: Antitumor activity against TK10 cells; type: functional; conditions: Homo sapiens
Summary of the method: (§1)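 Tested in the NCI 60-human-tumour-cell-line panel at five concentrations, in 10-fold dilutions from 10^-4 to 10^-8 M. Three parameters were taken from the dose-response data, each as log10 of the molar concentration: GI50 (50% net growth inhibition), TGI (total growth inhibition) and LC50 (50% net cell death).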

[1] = Antitumor activity against NCI-H322 cells; type: functional; conditions: Homo sapiens
SK-OV-3 = test: Antitumor activity against SKOV3 cells; type: functional; conditions: Homo sapiens; summary of the method: as §1
DU-145 = test: Antitumor activity against DU145 cells; type: functional; conditions: Homo sapiens
A549 = test: Antitumor activity against A549 cells; type: functional; conditions: Homo sapiens
HOP-62 = test: Antitumor activity against HOP62 cells; type: functional; conditions: Homo sapiens
NCI-H460 = test: Antitumor activity against NCI-H460 cells; type: functional; conditions: Homo sapiens
BT-549 = test: Antitumor activity against BT549 cells; type: functional; conditions: Homo sapiens
HCT-15 = test: Antitumor activity against HCT15 cells; type: functional; conditions: Homo sapiens
SK-MEL-5 = test: Antitumor activity against SK-MEL-5 cells; type: functional; conditions: Homo sapiens; summary of the method: as §1
Bacillus subtilis = test: Antibacterial activity against Bacillus subtilis MTCC 441 after 18 hrs; type: functional; conditions: MTCC 441, 18 h
Summary of the method: (§2)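 Disc diffusion (Kirby–Bauer) on Mueller-Hinton agar inoculated with fresh bacteria at 1-5 × 10^4 cfu mL-1. Compounds were dissolved in DMF at a range of concentrations, and discs were placed in triplicate. Plates were incubated at 30 °C for 18 h. MIC was taken as the lowest concentration giving no visible bacterial growth on the plate.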

[2] = Antitumor activity against HL60 (TB) cells; type: functional, HL-60(TB); conditions: Homo sapiens, HL-60
Summary of the method: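 NCI 60-cell-line in vitro screen (leukaemia subpanel). Compound tested at five 10-fold dilutions from 10^-4 to 10^-8 M. Dose-response parameters: GI50 (concentration giving 50% net growth inhibition), TGI (total growth inhibition) and LC50 (50% net cell death), each reported as log10 of molar concentration.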

[3] = Antitumor activity against LOX IMV1 cells; type: functional; conditions: Homo sapiens
SNB-75 = test: Antitumor activity against SNB75 cells; type: functional; conditions: Homo sapiens; summary of the method: as §1
CCRF-CEM = test: Antitumor activity against CCRF-CEM cells; type: functional; conditions: Homo sapiens
[4] = system: Staphylococcus epidermidis; test: Antibacterial activity against Staphylococcus epidermidis MTCC 435 after 18 hrs; type: functional; conditions: MTCC 435, 18 h; summary of the method: as §2
UACC-257 = test: Antitumor activity against UACC257 cells; type: functional; conditions: Homo sapiens; summary of the method: as §1
K562 = test: Antitumor activity against K562 cells; type: functional; conditions: Homo sapiens
T47D = test: Antitumor activity against T47D cells; type: functional; conditions: Homo sapiens; summary of the method: as §1
HCC 2998 = test: Antitumor activity against HCC2998 cells; type: functional; conditions: Homo sapiens
M14 = test: Antitumor activity against M14 cells; type: functional; conditions: Homo sapiens
Escherichia coli = test: Antibacterial activity against Escherichia coli MTCC 448 after 18 hrs; type: functional; conditions: MTCC 448, 18 h; summary of the method: as §2
KM12 = test: Antitumor activity against KM12 cells; type: functional; conditions: Homo sapiens
MOLT-4 = test: Antitumor activity against MOLT4 cells; type: functional; conditions: Homo sapiens
CAKI-1 = test: Antitumor activity against CAKI1 cells; type: functional; conditions: Homo sapiens
NCI-H226 = test: Antitumor activity against NCI-H226 cells; type: functional; conditions: Homo sapiens
EKVX = test: Antitumor activity against EKVX cells; type: functional; conditions: Homo sapiens
U-251 = test: Antitumor activity against U251 cells; type: functional; conditions: Homo sapiens; summary of the method: as §1
HOP-92 = test: Antitumor activity against HOP92 cells; type: functional; conditions: Homo sapiens
SNB-19 = test: Antitumor activity against SNB19 cells; type: functional; conditions: Homo sapiens; summary of the method: as §1
Hs-578T = test: Antitumor activity against HS578T cells; type: functional; conditions: Homo sapiens
SR = test: Antitumor activity against SR cells; type: functional; conditions: Homo sapiens; summary of the method: as §1
SF-295 = test: Antitumor activity against SF295 cells; type: functional; conditions: Homo sapiens
MDA-MB-435 = test: Antitumor activity against MDA-MB-435 cells; type: functional; conditions: Homo sapiens
SW-620 = test: Antitumor activity against SW620 cells; type: functional; conditions: Homo sapiens; summary of the method: as §1
HT-29 = test: Antitumor activity against HT29 cells; type: functional; conditions: Homo sapiens
OVCAR-3 = test: Antitumor activity against OVCAR-3 cells; type: functional; conditions: Homo sapiens
SK-MEL-28 = test: Antitumor activity against SK-MEL-28 cells; type: functional; conditions: Homo sapiens
MCF7 = test: Antitumor activity against MCF7 cells; type: functional; conditions: Homo sapiens
RXF 393 = test: Antitumor activity against RXF393 cells; type: functional; conditions: Homo sapiens
[5] = read-out: Log LC50 (the source's name) (converted)

## CC(=O)Nc1ccc(S(=O)(=O)NNC(=O)c2cccnc2Nc2ccc(Cl)cc2)cc1
TK-10
  GI50: 25.1 µM
  LC50: > 100 µM
TK-10; read-out: Log TGI (converted)
  TGI: > 100 µM
[1]
  GI50: > 100 µM
[1]; [5]
  CC50: > 100 µM
[1]; read-out: Log TGI (converted)
  TGI: > 100 µM
SK-OV-3
  GI50: 57.5 µM
SK-OV-3; [5]
  CC50: > 100 µM
SK-OV-3; read-out: Log TGI (converted)
  TGI: > 100 µM
DU-145
  GI50: 34.7 µM
  LC50: > 100 µM
DU-145; read-out: Log TGI (converted)
  TGI: > 100 µM
A549
  GI50: 32.4 µM
  LC50: > 100 µM
A549; read-out: Log TGI (converted)
  TGI: > 100 µM
HOP-62
  GI50: > 100 µM
HOP-62; [5]
  CC50: > 100 µM
HOP-62; read-out: Log TGI (converted)
  TGI: > 100 µM
NCI-H460
  GI50: 4.68 µM
  LC50: > 100 µM
NCI-H460; read-out: Log TGI (converted)
  TGI: > 100 µM
BT-549
  GI50: 25.1 µM
  LC50: > 100 µM
BT-549; read-out: Log TGI (converted)
  TGI: > 100 µM
HCT-15
  GI50: 13.8 µM
  LC50: > 100 µM
HCT-15; read-out: Log TGI (converted)
  TGI: > 100 µM
SK-MEL-5
  GI50: 5.62 µM
  LC50: > 100 µM
SK-MEL-5; read-out: Log TGI (converted)
  TGI: > 100 µM
Bacillus subtilis
  MIC: 17 µg/mL (≈ 37 µM)
[2]
  GI50: 9.77 µM
  LC50: > 100 µM
[2]; read-out: Log TGI (converted)
  TGI: > 100 µM
[3]
  GI50: 24 µM
  LC50: > 100 µM
[3]; read-out: Log TGI (converted)
  TGI: > 100 µM
SNB-75
  GI50: 5.5 µM
SNB-75; [5]
  CC50: > 100 µM
SNB-75; read-out: Log TGI (converted)
  TGI: > 100 µM
CCRF-CEM
  LC50: > 100 µM
CCRF-CEM; read-out: Log TGI (converted)
  TGI: > 100 µM
CCRF-CEM; read-out: pGI50 (converted)
  GI50: 21.4 µM
[4]
  MIC: 22 µg/mL (≈ 47.8 µM)
UACC-257
  GI50: 89.1 µM
  LC50: > 100 µM
UACC-257; read-out: Log TGI (converted)
  TGI: > 100 µM
K562
  GI50: 8.51 µM
  LC50: > 100 µM
K562; read-out: Log TGI (converted)
  TGI: > 100 µM
T47D
  GI50: 6.31 µM
T47D; [5]
  CC50: > 100 µM
T47D; read-out: Log TGI (converted)
  TGI: > 100 µM
HCC 2998
  GI50: 8.32 µM
  LC50: > 100 µM
HCC 2998; read-out: Log TGI (converted)
  TGI: > 100 µM
M14
  GI50: 11.5 µM
  LC50: > 100 µM
M14; read-out: Log TGI (converted)
  TGI: > 100 µM
Escherichia coli
  MIC: 18 µg/mL (≈ 39.1 µM)
KM12
  GI50: 4.17 µM
KM12; [5]
  CC50: > 100 µM
KM12; read-out: Log TGI (converted)
  TGI: > 100 µM
MOLT-4
  GI50: 50.1 µM
  LC50: > 100 µM
MOLT-4; read-out: Log TGI (converted)
  TGI: > 100 µM
CAKI-1
  GI50: 9.12 µM
  LC50: > 100 µM
CAKI-1; read-out: Log TGI (converted)
  TGI: > 100 µM
NCI-H226
  GI50: 42.7 µM
NCI-H226; [5]
  CC50: > 100 µM
NCI-H226; read-out: Log TGI (converted)
  TGI: > 100 µM
EKVX
  GI50: 49 µM
  LC50: > 100 µM
EKVX; read-out: Log TGI (converted)
  TGI: > 100 µM
U-251
  GI50: 24 µM
  LC50: > 100 µM
U-251; read-out: Log TGI (converted)
  TGI: > 100 µM
HOP-92
  GI50: > 100 µM
HOP-92; [5]
  CC50: > 100 µM
HOP-92; read-out: Log TGI (converted)
  TGI: > 100 µM
SNB-19
  GI50: 14.1 µM
SNB-19; [5]
  CC50: > 100 µM
SNB-19; read-out: Log TGI (converted)
  TGI: > 100 µM
Hs-578T
  GI50: 24 µM
Hs-578T; [5]
  CC50: > 100 µM
Hs-578T; read-out: Log TGI (converted)
  TGI: > 100 µM
SR
  GI50: 6.31 µM
  LC50: > 100 µM
SR; read-out: Log TGI (converted)
  TGI: > 100 µM
SF-295
  GI50: 3.47 µM
SF-295; [5]
  CC50: > 100 µM
SF-295; read-out: Log TGI (converted)
  TGI: > 100 µM
MDA-MB-435
  GI50: 3.24 µM
  LC50: > 100 µM
MDA-MB-435; read-out: Log TGI (converted)
  TGI: > 100 µM
SW-620
  GI50: 7.59 µM
SW-620; [5]
  CC50: > 100 µM
SW-620; read-out: Log TGI (converted)
  TGI: > 100 µM
HT-29
  GI50: 3.98 µM
  LC50: > 100 µM
HT-29; read-out: Log TGI (converted)
  TGI: > 100 µM
OVCAR-3
  GI50: 3.72 µM
OVCAR-3; [5]
  CC50: > 100 µM
OVCAR-3; read-out: Log TGI (converted)
  TGI: > 100 µM
SK-MEL-28
  GI50: 23.4 µM
  LC50: > 100 µM
SK-MEL-28; read-out: Log TGI (converted)
  TGI: > 100 µM
MCF7
  GI50: 4.37 µM
  LC50: > 100 µM
MCF7; read-out: Log TGI (converted)
  TGI: > 100 µM
RXF 393
  GI50: 37.2 µM
  LC50: > 100 µM
RXF 393; read-out: Log TGI (converted)
  TGI: > 100 µM
